Consider 13 compounds from publication PMC10938640 (Chemistry & biodiversity, 2023).

A word on the CC50: it is the concentration that lowers cell viability or growth by half. Low values mean greater toxicity to the cells, high ones lower toxicity to the cells.

Series [1] can be described thus: Differential Nuclear Staining. In kind it is cell-based, human. Conditions: human, MCF-10A mammary epithelial cells.
For series [2], the system named is MDA-MB-231 triple-negative breast cancer cell line. Nature of the series: Differential Nuclear Staining. In kind it is cell-based, human.
Series [3] concerns CEM acute lymphoblastic leukemia cell line. The experiment in a line: Differential Nuclear Staining. In kind it is cell-based, human. The method in brief: (§1)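 Cells grown in RPMI-1640 with 10% heat-inactivated FBS and penicillin/streptomycin at 37 °C, 5% CO2, then seeded at 10,000/well and left overnight. Test compound given at […] for 48 h, with untreated, 1% v/v DMSO and 1 mM H2O2 controls, at least three technical replicates. Hoechst plus PI (1 μg/mL final) added for the last 2 h. Wells imaged at 4X, live/dead percentages scored, and CC50 derived by linear interpolation.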

The test system of series [4] is Jurkat acute T cell leukemia cell line. Nature of the series: Differential Nuclear Staining. In kind it is cell-based, human. Conditions: 48 h exposure, DNS assay. Put shortly:
as §1

Series [5] can be described thus: Solubility in the cytotoxicity experiment. In kind it is physicochemical. To be noted: could not be examined at concentrations higher than 1 μM; crystals formed.
Series [6] relates to MCF-10A mammary epithelial cell line. Nature of the series: Differential Nuclear Staining. In kind it is cell-based, human. Conditions: MCF-10A, 72 h exposure, DNS assay.
Series [7] has as its system Jurkat cells. Nature of the series: Cell cycle distribution analysis, NIM-DAPI. In kind it is cell-based, human. Conditions: 72 h.
The test system of series [8] is Jurkat cells. Nature of the series: Reactive oxygen species. To be noted: 18 h, CC50 (4.36 μM) and 2x CC50 (8.72 μM) of 6h, H2O2 positive control, vs DMSO. In kind it is cell-based, human.
For series [9], the system named is Jurkat cells. Nature of the series: Annexin V-FITC/PI apoptosis assay. In kind it is cell-based, human. To be noted: 24 h, CC50 (4.36 μM) and 2x CC50 (8.72 μM), vs vehicle control.
The subject of series [10] is Jurkat cells. Nature of the series: Mitochondrial depolarization assay, MitoProbe JC-1. In kind it is cell-based, human. Conditions: 5 h; for Cells with depolarized mitochondria: solvent 20.9%.
The mark [11] stands for this setting: MDA-MB-231, 72 h exposure, DNS assay.
The mark [12] stands for this setting: 6h at CC25 (2.18 μM) and CC50 (4.36 μM), vs DMSO.

Each structure is given as a SMILES string. Entries after “also recorded” stand apart in the source; their conditions may differ. Bounds are passed on as bounds.

For the compound `Cc1ccc2c(c1)C(=Cc1cn(-c3ccccc3)nc1-c1cc3ccccc3oc1=O)C(=O)N2` [Compound 6k, 5-methyl-3-((3-(2-oxo-2H-chromen-3-yl)-1-phenyl-1H-pyrazol-4-yl)methylene)indolin-2-one], the CC50 at 72 h in series [1] is > 20 µM. The CC50 in series [2] (Homo sapiens, MDA-MB-231, 72 h) was > 20 µM; in series [3] (Homo sapiens, 48 h), > 20 µM; in [4] (Homo sapiens, 48 h), > 20 µM.

As for `Cc1ccc2c(c1)C(=Cc1cn(-c3ccccc3)nc1-c1ccccc1)C(=O)N2` [Compound 6g, 3-((1,3-diphenyl-1H-pyrazol-4-yl)methylene)-5-methylindolin-2-one], it took 13 ± 0.49 µM to reach half-maximal cytotoxicity in [1] (CC50 at 72 h). For the same compound, the 50% cytotoxic concentration (CC50) was > 20 µM in [2] (Homo sapiens, MDA-MB-231, 72 h); > 20 µM in series [3] (Homo sapiens, 48 h); > 20 µM in series [4] (Homo sapiens, 48 h).

`COc1ccc(-c2nn(-c3ccccc3)cc2C=C2C(=O)Nc3ccc(C)cc32)cc1` [Compound 6i, 3-((3-(4-methoxyphenyl)-1-phenyl-1H-pyrazol-4-yl)methylene)-5-methylindolin-2-one] gave a CC50 at 72 h in series [1] of 9.37 ± 0.42 µM. For the same compound, the 50% cytotoxic concentration (CC50) in [2] (Homo sapiens, MDA-MB-231, 72 h) is > 20 µM; in series [3] (Homo sapiens, 48 h) it was > 20 µM; in series [4] (Homo sapiens, 48 h), > 20 µM.

On to `COc1ccc(-c2nn(-c3ccccc3)cc2C=C2C(=O)Nc3ccccc32)cc1` [Compound 6d, 3-((3-(4-Methoxyphenyl)-1-phenyl-1H-pyrazol-4-yl)methylene)indolin-2-one], for which the CC50 at 72 h in series [1] is > 1 µM. Further, the CC50 is > 1 µM in [2] (Homo sapiens, MDA-MB-231, 72 h); > 1 µM in series [3] (Homo sapiens, 48 h); > 1 µM in [4] (Homo sapiens, 48 h). The “Solubility (result in words)” value in series [5] was “poor solubility”.

Turning to `O=C1Nc2ccccc2C1=Cc1cn(-c2ccccc2)nc1-c1ccccc1` [Compound 6a], the CC50 in [6] is > 1 µM; in series [2] (setting [11]), > 1 µM; in series [3] (CEM, 48 h exposure, DNS assay) it was > 1 µM; in series [4] it was > 1 µM. In addition, in [5], the “Solubility (result in words)” value is reported as “poor solubility”.

With `COc1cc([C@@H]2c3cc4c(cc3[C@@H](O[C@@H]3O[C@@H]5CO[C@@H](C)O[C@H]5[C@H](O)[C@H]3O)[C@H]3COC(=O)[C@H]23)OCO4)cc(OC)c1O` [etoposide, reference compound], the “DNA fragmentation (sub G0/G1)” value in series [7] (setting [12]) is listed as “moderate but significant increase in DNA fragmentation (sub G0/G1)”. Moreover, in [7] (control), the “S hyperdiploid phase subpopulation” value is reported as “significant arrest in the S hyperdiploid phase”.

In series [1], `Cc1ccc2c(c1)C(=Cc1cn(-c3ccccc3)nc1-c1ccc(Cl)cc1)C(=O)N2` [Compound 6j, 3-((3-(4-chlorophenyl)-1-phenyl-1H-pyrazol-4-yl)methylene)-5-methylindolin-2-one] yielded a CC50 at 72 h of 8.59 ± 0.31 µM. Further, the CC50 in series [2] (Homo sapiens, MDA-MB-231, 72 h) is > 20 µM; in [3] (Homo sapiens, 48 h), 7.66 ± 0.19 µM.

Take `OO` [Compound H2O2, H2O2, reference compound]: in series [8], the ROS overproduction/accumulation result was “displayed the highest amount of accumulated ROS”. In addition, the “DNA fragmentation (sub G0/G1)” value in [7] (setting [12]) was “moderate but significant increase in DNA fragmentation (sub G0/G1)”.

Regarding `Cc1ccc(-c2nn(-c3ccccc3)cc2C=C2C(=O)Nc3ccc(C)cc32)cc1` [Compound 6h, 5-methyl-3-((3-(1-phenyl)-3-(p-tolyl)-1H-pyrazol-4-yl)methylene)indolin-2-one], the CC50 in [6] was 14.8 ± 1.48 µM; in series [2] (setting [11]) it was > 20 µM; in [3] (CEM, 48 h exposure, DNS assay) it was 7.14 ± 0.92 µM; in series [4], 4.36 ± 0.2 µM. Also, the “Phosphatidylserine (PS) externalization / apoptosis” value in series [9] is reported as “induces a significant amount of PS externalization in a dose-response trend; also recorded: induced significant PS externalization”. For the same compound, in series [8], the ROS overproduction/accumulation result is given as “does not activate ROS overproduction and/or accumulation; also recorded: does not cause ROS accumulation”. Moreover, the “Mitochondrial depolarization (result in words)” value in series [10] (CC50 and 2x CC50) is “does not cause mitochondrial depolarization; also recorded: No significant increase in cells with depolarized mitochondria”. The “Cells with depolarized mitochondria” value in [10] (at 2x CC50, untreated 13.2%) was 18.7%; in series [10] (at CC50, untreated 13.2%), 18.3%. For the same compound, in series [7] (setting [12]), the “DNA fragmentation (sub G0/G1)” value is recorded as “moderate but significant increase in DNA fragmentation (sub G0/G1); also recorded: significant increase in DNA fragmentation (sub G0/G1; A)”. Further, the G0/G1 phase subpopulation result in series [7] (setting [12]) is “significant cell cycle arrest was seen in the G0/G1 subpopulation; also recorded: cell cycle arrest in the G0/G1 diploid phase”. The “G2/M (tetraploid) phase subpopulation” value in series [7] (setting [12]) is listed as “small but also significant reduction in the G2/M (tetraploid) phase; also recorded: significant decrease in G2/M”.

Take `Cc1ccc(-c2nn(-c3ccccc3)cc2C=C2C(=O)Nc3ccccc32)cc1` [Compound 6b, 3-((1-Phenyl-3-(p-tolyl)-1H-pyrazol-4-yl)methylene)indolin-2-one]: in series [1], the cytotoxic concentration (CC50) at 72 h is > 1 µM. The CC50 in [2] (Homo sapiens, MDA-MB-231, 72 h) was > 1 µM; in [3] (Homo sapiens, 48 h) it was > 1 µM; in series [4] (Homo sapiens, 48 h) it was > 1 µM. The “Solubility (result in words)” value in [5] is “poor solubility”.

Take `O=C1Nc2ccccc2C1=Cc1cn(-c2ccccc2)nc1-c1ccc([N+](=O)[O-])cc1` [Compound 6c, 3-((3-(4-Nitrophenyl)-1-phenyl-1H-pyrazol-4-yl)methylene)indolin-2-one]: in [1], the half-maximal cytotoxic concentration (CC50) at 72 h was > 20 µM. In addition, the CC50 in series [2] (Homo sapiens, MDA-MB-231, 72 h) was > 20 µM; in series [3] (Homo sapiens, 48 h) it was > 20 µM; in [4] (Homo sapiens, 48 h) it was > 20 µM.

Turning to `O=C1Nc2ccccc2C1=Cc1cn(-c2ccccc2)nc1-c1ccc(Cl)cc1` [Compound 6e, 3-((3-(4-Chlorophenyl)-1-phenyl-1H-pyrazol-4-yl)methylene)indolin-2-one], the CC50 at 72 h in series [1] was > 20 µM. Besides, the CC50 is > 20 µM in series [2] (Homo sapiens, MDA-MB-231, 72 h); > 20 µM in [3] (Homo sapiens, 48 h); > 20 µM in series [4] (Homo sapiens, 48 h).

Turning to `O=C1Nc2ccccc2C1=Cc1cn(-c2ccccc2)nc1-c1cc2ccccc2oc1=O` [Compound 6f, 3-((3-(2-Oxo-2H-chromen-3-yl)-1-phenyl-1H-pyrazol-4-yl)methylene)indolin-2-one], in series [1], the CC50 at 72 h is > 20 µM. Further, the CC50 in series [2] (Homo sapiens, MDA-MB-231, 72 h) was > 20 µM; in [3] (Homo sapiens, 48 h) it was > 20 µM; in series [4] (Homo sapiens, 48 h), > 20 µM.
